Reference: ChEMBL document CHEMBL1149311, “Synthesis and antitumor activity of methyltriazene prodrugs simultaneously releasing DNA-methylating agents and the antiresistance drug O(6)-benzylguanine” (J Med Chem, 2004)

Legend:
Format in all cases: functional
K562 = test: Antitumor activity against human K562 cells
Procedure, shortened: (§1)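 Tested in the NCI in vitro disease-oriented human tumor cell screen. The endpoints are IC50 (molar concentration giving 50% growth inhibition), TGI (total growth inhibition) and LC50 (50% net cell death). The maximal concentration tested was 100 μM. Subpanel values are means of several individual cell lines.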

RPMI-8226 = test: Antitumor activity against human RPMI8226 cells; procedure, shortened: as §1
A549 = test: Antitumor activity against human A549 cells; procedure, shortened: as §1
EKVX = test: Antitumor activity against human EKVX cells; procedure, shortened: as §1
HOP-62 = test: Antitumor activity against human HOP62 cells; procedure, shortened: as §1
NCI-H23 = test: Antitumor activity against human NCI-H23 cells; procedure, shortened: as §1
NCI-H460 = test: Antitumor activity against human NCI-H460 cells; procedure, shortened: as §1
HCT-116 = test: Antitumor activity against human HCT116 cells; procedure, shortened: as §1
KM12 = test: Antitumor activity against human KM12 cells; procedure, shortened: as §1
SF-268 = test: Antitumor activity against human SF268 cells; procedure, shortened: as §1
SF-295 = test: Antitumor activity against human SF295 cells; procedure, shortened: as §1
SF-539 = test: Antitumor activity against human SF539 cells; procedure, shortened: as §1
SNB-75 = test: Antitumor activity against human SNB75 cells
Procedure, shortened: (§2)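 NCI in vitro disease-oriented tumour cell line screen. Read-outs are IC50 (molar concentration giving 50% growth inhibition), TGI (molar concentration giving total inhibition of net growth) and LC50 (molar concentration giving 50% net cell death). The maximal concentration tested was 100 μM.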

U-251 = test: Antitumor activity against human U251 cells; procedure, shortened: as §2
SK-MEL-2 = test: Antitumor activity against human SK-MEL-2 cells; procedure, shortened: as §1
SK-MEL-5 = test: Antitumor activity against human SK-MEL-5 cells; procedure, shortened: as §1
UACC-257 = test: Antitumor activity against human UACC257 cells; procedure, shortened: as §2
UACC-62 = test: Antitumor activity against human UACC62 cells; procedure, shortened: as §2
IGROV-1 = test: Antitumor activity against human IGROV1 cells; procedure, shortened: as §1
OVCAR-3 = test: Antitumor activity against human OVCAR-3 cells; procedure, shortened: as §1
[1] = read-out: Log LC50 (the source's name) (converted)

Compound `CN(/N=N/c1nc(OCc2ccccc2)c2nc[nH]c2n1)C(=O)N(C)/N=N/c1nc(OCc2ccccc2)c2nc[nH]c2n1` has a GI50 (K562) of 75.9 µM, a CC50 (K562; [1]) of over 100 µM and a TGI (K562; read-out: Log TGI (converted)) of over 100 µM. For the same compound, the GI50 (RPMI-8226) was 38 µM, the CC50 (RPMI-8226; [1]) was over 100 µM and the TGI (RPMI-8226; read-out: Log TGI (converted)) was over 100 µM. The CC50 (A549; [1]) was over 100 µM, the TGI (A549; read-out: Log TGI (converted)) was over 100 µM and the GI50 (EKVX) was 38 µM. For the same compound, the CC50 (EKVX; [1]) was over 100 µM, the TGI (EKVX; read-out: Log TGI (converted)) was over 100 µM and the GI50 (HOP-62) was 95.5 µM. The LC50 (HOP-62) was over 100 µM, the TGI (HOP-62; read-out: Log TGI (converted)) was over 100 µM and the GI50 (NCI-H23) was 34.7 µM. For the same compound, the LC50 (50% net cell kill) (NCI-H23) was over 100 µM, the TGI (NCI-H23; read-out: Log TGI (converted)) was over 100 µM and the GI50 (NCI-H460) was 26.3 µM. It also gave a CC50 (NCI-H460; [1]) of over 100 µM, a TGI (NCI-H460; read-out: Log TGI (converted)) of over 100 µM and a GI50 (HCT-116) of 35.5 µM. For the same compound, the CC50 (HCT-116; [1]) was over 100 µM, the TGI (HCT-116; read-out: Log TGI (converted)) was over 100 µM and the GI50 (KM12) was 85.1 µM. For the same compound, the CC50 (KM12; [1]) was over 100 µM, the TGI (KM12; read-out: Log TGI (converted)) was over 100 µM and the GI50 (SF-268) was 47.9 µM. For the same compound, the CC50 (SF-268; [1]) was over 100 µM, the TGI (SF-268; read-out: Log TGI (converted)) was over 100 µM and the GI50 (SF-295) was 32.4 µM. The CC50 (SF-295; [1]) was over 100 µM, the TGI (SF-295; read-out: Log TGI (converted)) was over 100 µM and the GI50 (SF-539) was 38 µM. It also gave a CC50 (SF-539; [1]) of over 100 µM, a TGI (SF-539; read-out: Log TGI (converted)) of over 100 µM and a GI50 (SNB-75) of over 100 µM. The CC50 (SNB-75; [1]) was over 100 µM, the TGI (SNB-75; read-out: Log TGI (converted)) was over 100 µM and the GI50 (U-251) was 50.1 µM. For the same compound, the CC50 (U-251; [1]) was over 100 µM, the TGI (U-251; read-out: Log TGI (converted)) was over 100 µM and the GI50 (SK-MEL-2) was 64.6 µM. For the same compound, the CC50 (SK-MEL-2; [1]) was over 100 µM, the TGI (SK-MEL-2; read-out: Log TGI (converted)) was over 100 µM and the GI50 (SK-MEL-5) was 20.9 µM. For the same compound, the CC50 (SK-MEL-5; [1]) was over 100 µM, the TGI (SK-MEL-5; read-out: Log TGI (converted)) was 61.7 µM and the GI50 (UACC-257) was 55 µM. For the same compound, the CC50 (UACC-257; [1]) was over 100 µM, the TGI (UACC-257; read-out: Log TGI (converted)) was over 100 µM and the GI50 (UACC-62) was 30.9 µM. For the same compound, the CC50 (UACC-62; [1]) was over 100 µM, the TGI (UACC-62; read-out: Log TGI (converted)) was over 100 µM and the GI50 (IGROV-1) was 34.7 µM. For the same compound, the CC50 (IGROV-1; [1]) was over 100 µM, the TGI (IGROV-1; read-out: Log TGI (converted)) was over 100 µM and the GI50 (OVCAR-3) was 34.7 µM. For the same compound, the LC50 (OVCAR-3) was over 100 µM and the TGI (OVCAR-3; read-out: Log TGI (converted)) was over 100 µM.
